Key:
Stock solution stability = format: physicochemical; details: stock solution in methanol; for Long-term stability of stock solution, time with no significant change: 5 °C
How it was run: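 Methanol stock solutions of the analyte (500 µg/mL) and its deuterated internal standard (100 µg/mL) were tested for short-term and long-term stability. Working solutions were made by dilution in methanol. Stock and working solutions were stored at 2–8 °C.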

PDE-5 = details: cited from earlier work
[1] = cited from earlier work
[2] = format: in vivo, human
How it was run: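 Single oral 20 mg tablet dose, test vs reference formulation, given fasting to 24 healthy Indian subjects. The test compound was measured in plasma by LC-MS/MS with a deuterated internal standard. 200 µL plasma was extracted on Strata-X-C SPE and run on a Synergi Hydro-RP C18 column. Mobile phase was methanol:10 mM ammonium formate pH 4.0 (90:10) at 0.9 mL/min, with positive ESI MRM. Calibration range was 0.50–500 ng/mL, and non-compartmental PK was calculated.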

[3] = Stability of tadalafil in human plasma under storage and process conditions; format: in vitro ADME
Whole blood stability = format: in vitro ADME, human; details: 25 °C
[4] = 20 mg oral, fasting, 24 subjects

Row | Structure (SMILES) | Long-term stability of stock solution, time with no significant change (Stock solution stability) | Short-term stability of stock solution, time remained stable (Stock solution stability; room temperature) | Selectivity for PDE-5 over other PDE isozymes (PDE-5) [times] | Bioavailability [1] | Fraction of the metabolized drug excreted in the urine [1] | Intra subject variation of AUC 0-inf [2, 4] [% CV] | Intra subject variation of AUC 0–168 h [2, 4] [% CV] | Intra subject variation of Cmax [2, 4] [% CV] | Cmax ([2]; male, human, plasma, po, 20 mg) [ng/mL] | Tmax ([2]; male, human, plasma, po, 20 mg) [h] | half-life ([2]; male, human, plasma, po, 20 mg) [h] | Ratios of mean log-transformed Cmax, AUC0–168 h and AUC0-inf and their 90% confidence intervals ([2]; test vs reference, overall range, acceptance criterion 80%–125%) | Time found stable in plasma at room temperature ([3]; controlled blank plasma) | Time stable in extracted plasma samples, room temperature ([3]; extracted plasma samples) [h] | Selectivity for PDE-5 over PDE-1–4 and PDE-7–10 (PDE-5) [times] | Whole blood stability, time with no evidence of degradation (Whole blood stability)
1 | [2H]C([2H])([2H])N1CC(=O)N2[C@H](c3ccc4c(c3)OCO4)c3[nH]c4ccccc4c3C[C@@H]2C1=O [TAD-d3, tadalafil-d3] | up to 10 days | up to 7 h |  |  |  |  |  |  |  |  |  |  |  |  |  | 
2 | CCCc1nn(C)c2c(=O)[nH]c(-c3cc(S(=O)(=O)N4CCN(C)CC4)ccc3OCC)nc12 [sildenafil] |  |  | 41 |  |  |  |  |  |  |  |  |  |  |  |  | 
3 | CN1CC(=O)N2[C@H](c3ccc4c(c3)OCO4)c3[nH]c4ccccc4c3C[C@@H]2C1=O [tadalafil] | up to 10 days |  |  | approximately 80% | one third | 11.56 | 10.09 | 9.53 | 396 | ~2.37 | 18.6 ± 2.47 | 99.2% to 110.9 | up to 12 h | 12 | 1000 | up to 2 h

From article PMC6104147 (Journal of Pharmaceutical Analysis, 2018)
